Test system: MS2 coat protein
Assay: apparent Kd, MS2 coat protein; higher = weaker binding; RNA-MaP array; FMN 200 µM where present
Summary of the method: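 Designs on Illumina sequencing-chip clusters, transcribed by stalled E. coli RNA polymerase, were exposed to SNAP-549-labelled MS2 coat protein in doubling steps from 0.7 or 1.5 nM up to 3 µM, without and then with constant ligand. The buffer held 100 mM Tris-HCl pH 7.5, 80 mM KCl, 4 mM MgCl2, BSA, DTT, yeast tRNA and Tween-20. Apparent Kd values are medians of filtered per-cluster binding-curve fits to green signal normalised to red-channel RNA signal and control-cluster median Fmax.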

[1] = designed as: ON switch for flavin mononucleotide, no ligand
[2] = ligand present: flavin mononucleotide, designed as: ON switch for flavin mononucleotide
[3] = designed as: OFF switch for flavin mononucleotide, no ligand
[4] = ligand present: flavin mononucleotide, designed as: OFF switch for flavin mononucleotide

## UUACUCAUGUAAGGAUAUGCAGCCGAAACGGCUGCAGAAGGUACUAAAAUACAUGAGGAUCACCCAUGUCUUUUUAAUUUAGAU
[1]
  apparent Kd: 75.5 nM
[2]
  apparent Kd: 47.6 nM

## UUACUCAUGUAAGGAUAUGCAGCCGAAACGGCUGCAGAAGGUACUAUAAUACAUGAGGAUCACCCAUGUCUUUUUAAUUUAGAC
[1]
  apparent Kd: 51.2 nM
[2]
  apparent Kd: 78 nM

## UUACUCAUGUAAGGAUAUGCAGCCGUUUCGGCUGCAGAAGGUACUAUAAUACAUGAGGAUCACCCAUGUCUUUUUAAUUUUUAU
[1]
  apparent Kd: 88.7 nM
[2]
  apparent Kd: 40.4 nM

## UUAGAUUAUUGAGGAUAUGGAUAUUUUUAUUAACCAGAAGGCAAACUCAACAUGAGGAUCACCCAUGUAUAAAGGGUAUUAGUU
[3]
  apparent Kd: 95.6 nM
[4]
  apparent Kd: 92.7 nM

## UUAGAUUAUUGAGGAUAUGGAUCUUAUUAUUAACCAGAAGGCAAACUCAACAUGAGGAUCACCCAUGUAUAAAGGGUAUUAGUU
[3]
  apparent Kd: 89.5 nM
[4]
  apparent Kd: 83.4 nM

## UUAGGACAAGCAGGAUAUGUAACAUGAGGAUCACCCAUGUUGAGACUUUGGCACUCCUACAUGCAGCAGAAGGGCUUCAAACCU
[3]
  apparent Kd: 29.7 nM
[4]
  apparent Kd: 66.4 nM

## UUAUAAAGUGUGAGGAUAUGCUGGUCCAUAGAUCAGCAGAAGGCACAUGAGGAUCACCCAUGUAAUAUAUUUUU
[3]
  apparent Kd: 28.8 nM
[4]
  apparent Kd: 133 nM

## UUAUACGUUGAGGAUAUGCGACUUUUUUUAGUUGUAGAAGGCGAUACAUGAGGAUCACCCAUGUUUAUGGGCAU
[3]
  apparent Kd: 166 nM
[4]
  apparent Kd: 218 nM

## UUAUACGUUGAGGAUAUGUUAUUUAGUAUAGUUACAGAAGGCGAUACAUGAGGAUCACCCAUGUUUAUGGGCAU
[3]
  apparent Kd: 196 nM
[4]
  apparent Kd: 153 nM

## UUAUAUAGGUAGGAUAUCGAUAUUAAUUAUUAUCGAGAAGGGUCUACAUGAGGAUCACCCAUGUUAGCAUGUAU
[3]
  apparent Kd: 28.9 nM
[4]
  apparent Kd: 32.9 nM

## UUAUGAGAGCAGGAUAUCUUAUAUUUUUAUUAAAGAGAAGGGCUCACAUGAGGAUCACCCAUGUGGUCCUAGAU
[3]
  apparent Kd: 55.9 nM
[4]
  apparent Kd: 598 nM

## UUAUGCUGAGAGAAGGUUCAAACUACAUAUUGCACACAUGAGGAUCACCCAUGUUGGUGAAUAAGAAAGGAUAUUUUACUGUAU
[3]
  apparent Kd: 20.1 nM
[4]
  apparent Kd: 16.9 nM

## UUAUGCUGAGAGAAGGUUCAAACUACAUAUUGCAUACAUGAGGAUCACCCAUGUUGGUGAAUAAGAAAGGAUAUUUUACUGUAU
[3]
  apparent Kd: 86.6 nM
[4]
  apparent Kd: 63.1 nM

## UUAUGGCUAGGAUAUGCACGUGCAUGUUCAAGUCAAAGAAGACAUGAGGAUCACCCAUGUAGAAGGAGCGGUAC
[3]
  apparent Kd: 37.8 nM
[4]
  apparent Kd: 24.2 nM

## UUAUGUGGCGUAGGAUAUCAUUAGAUUUGUAAUUUAAUUGUAAUUUCCAUAUGAGAAGGACGUAUACAUGAGGAUCACCCAUGU
[3]
  apparent Kd: 14.8 nM
[4]
  apparent Kd: 17.7 nM

## UUAUUAAGUGUGAGGAUAUGCUGGUCCUUGGAUCAGCAGAAGGCACAUGAGGAUCACCCAUGUACUUUAUAAAU
[3]
  apparent Kd: 15.7 nM
[4]
  apparent Kd: 46.6 nM

## UUAUUAUAUGUAGGAUAUGCAUAUUACUAUUGUGCAGAAGGACAUGAGGAUCACCCAUGUAUAUUAUUAUUAUAUAUUAUAUAU
[3]
  apparent Kd: 15.8 nM
[4]
  apparent Kd: 15.7 nM

## UUAUUAUAUGUAGGAUAUGCAUAUUAGUAUUGUGCAGAAGGACAUGAGGAUCACCCAUGUAUAUUAUUAUUAUAUAUUAUAUAU
[3]
  apparent Kd: 14.6 nM
[4]
  apparent Kd: 21.4 nM

## UUAUUAUAUGUAGGAUAUGCAUAUUAUUAUUAUGCAGAAGGACAUGAGGAUCACCCAUGUAUAUUAUUAUUAUAUGUUAUAUAU
[3]
  apparent Kd: 25.5 nM
[4]
  apparent Kd: 36.9 nM

## UUAUUUAGGUAGGAUAUCGAUACUAAUUACUAUCGAGAAGGGUCUACAUGAGGAUCACCCAUGUUAGCAUGUUU
[3]
  apparent Kd: 27.2 nM
[4]
  apparent Kd: 25.5 nM

## UUAUUUAGGUAGGAUAUCGAUACUAAUUAUUAUCGAGAAGGGUCUACAUGAGGAUCACCCAUGUUAGCAUGUUU
[3]
  apparent Kd: 28 nM
[4]
  apparent Kd: 27.7 nM

## UUAUUUAUACAAGGAUAUCAAUUAUAUACACAUCCUACAUGAGGAUCACCCAUGUUUUAUUUUUUUGAGAAGGUGUAUUGUCGG
[1]
  apparent Kd: 21.2 nM
[2]
  apparent Kd: 27.6 nM

## UUAUUUAUGCAAGGAUAUCAAUUAUAUACAAAUCCAACAUGAGGAUCACCCAUGUUUUAUUUUUUUGAGAAGGUGUAUUGUCAG
[1]
  apparent Kd: 36.1 nM
[2]
  apparent Kd: 40.5 nM

## UUAUUUUUACAGAAGGUUUAAUAAUAUGUAUGAGAAGGAUAUGUAACAUGAGGAUCACCCAUGUUUUAUUUAUAUGAGGUUCGU
[3]
  apparent Kd: 15.3 nM
[4]
  apparent Kd: 12.5 nM

## UUCAAAUUCGUAGGAUAUGUAUAAAUUUUCUACAUGAGGAUCACCCAUGUUUCCAUUUUAAAUUGACAGAAGGACGUAAUCUAA
[1]
  apparent Kd: 30 nM
[2]
  apparent Kd: 9.73 nM

## UUCAGCUCGACAGGAUAUACAUCACUGCUUCGGCAGUGUAUCUUAAUAACAUGAGGAUCACCCAUGUAGAAGGGUCGAGCUGAA
[3]
  apparent Kd: 17.9 nM
[4]
  apparent Kd: 31.4 nM

## UUCAGCUCGUCAGGAUAUACGUCACUGCUUCGGCAGUGUGGUAAGAUCACAUGAGGAUCACCCAUGUAGAAGGGACGAGCUGAA
[3]
  apparent Kd: 12.5 nM
[4]
  apparent Kd: 254 nM

## UUCAGCUCGUGAGGAUAUACAUGUGCUGGAAACAGCACUAAAGUUUUCACAUGAGGAUCACCCAUGUAGAAGGCACGAGCUGAG
[3]
  apparent Kd: 15.6 nM
[4]
  apparent Kd: 34.5 nM

## UUCAGCUCGUGAGGAUAUACAUGUGCUGGAAACAGCAUUAAAUAAUUCACAUGAGGAUCACCCAUGUAGAAGGCACGAGCUGAG
[3]
  apparent Kd: 17 nM
[4]
  apparent Kd: 34.4 nM

## UUCAGGGAUCAAGGAUAUCUAUAAACAUGCGGACAUGAGGAUCACCCAUGUUGAUUACCCAUGUGGGAGAAGGUGAACAUGAGG
[1]
  apparent Kd: 44.7 nM
[2]
  apparent Kd: 20.6 nM

## UUCAGGGAUCAAGGAUAUCUAUAUUCAUGAGGACAUGAGGAUCACCCAUGUUGAUUACCCAUGAGGGAGAAGGUGAACAUGAGG
[1]
  apparent Kd: 44.2 nM
[2]
  apparent Kd: 18.7 nM

## UUCGCUAAGGUGUAGCGAGGCUCGCAAGAAGGGUGAUGCACAUGAGGAUCACCCAUGUAAGCCUUACAGGAUAUUGCUUGCCGA
[1]
  apparent Kd: 509 nM
[2]
  apparent Kd: 40.7 nM

## UUCGGACUAUCAGGAUAUGGUGUAGCCUAGUAAAGGACAUGAGGAUCACCCAUGUACCAUUGGUACCAGAAGGGAUGAUCCUAC
[1]
  apparent Kd: 29.9 nM
[2]
  apparent Kd: 24.9 nM

## UUCUCGAUGUAGAAGGCCGCGUCCGGCUCACGCGGAGGAUAUACAUGAGGAUCACCCAUGUGUCUGUGGCUUAUAAGGUACGGA
[3]
  apparent Kd: 98.8 nM
[4]
  apparent Kd: 67.7 nM

## UUCUUUCCUCAUGUACAUGAGGAACAUGAGGAUCACCCAUGUAGAAGGAUUUCCAUUAAAUUAAAAUAGGAUAUACAUAUAUUU
[3]
  apparent Kd: 18.6 nM
[4]
  apparent Kd: 16.7 nM

## UUGAACAUAGGAUAUAGUUGUUUGUACAUGAGGAUCACCCAUGUUAGGGAUGUUUUGUUUCUAGAAGGAUGUUGAU
[3]
  apparent Kd: 170 nM
[4]
  apparent Kd: 80.3 nM

## UUGAAGAUAGGAUAUACGAGGAGAGGAGAGAGAAGGUGAGGACAUGAGGAUCACCCAUGUAGAAGGAUCAGGAA
[3]
  apparent Kd: 81.5 nM
[4]
  apparent Kd: 62.5 nM

## UUGAAGUCAUCAGGAUAUAGUAUUAAAGACAUUUAUAUUUUCAAACAUGAGGAUCACCCAUGUCGCUAGAAGGGAUUAUAGAUU
[3]
  apparent Kd: 49.1 nM
[4]
  apparent Kd: 44.9 nM

## UUGAAUUAUAAGGAUAUGGGAGUCGAUAGACACCCAGAAGGUAUAACAUGAGGAUCACCCAUGUGUCCUAUCUU
[3]
  apparent Kd: 22.2 nM
[4]
  apparent Kd: 23.4 nM

## UUGAAUUUAAACAUGAGGAUCACCCAUGUGUCAUAGUUGACAUAGGAUAUGCUUAUACUUUGAAAGCAGAAGGAUGACGAUACU
[1]
  apparent Kd: 41.3 nM
[2]
  apparent Kd: 10.1 nM

## UUGAGGUGCAAGAAGGAUCACAUGAGGAUCACCCAUGUAAUAUAAAGUCUCGAGAUUUUAUAUUGAUAGGAUAUUGCACCGAAC
[1]
  apparent Kd: 42.2 nM
[2]
  apparent Kd: 6.26 nM

## UUGAGGUGCAAGAAGGGUCACAUGAGGAUCACCCAUGUCAUGUGAAGUCUCGAGAUUUUAUGUGGAUAGGAUAUUGCACCGAAC
[1]
  apparent Kd: 203 nM
[2]
  apparent Kd: 113 nM

## UUGCAGUGCGGGUAGGAUAUGUAGGGUGGUACAUGAGGAUCACCCAUGUAUCCACCCUUCGACCGGCAGAAGGGCCUGUCACCGC
[1]
  apparent Kd: 15.2 nM
[2]
  apparent Kd: 14.8 nM

## UUGCCUCAGAACAUGAGGAUCACCCAUGUGCUGCGGGCAACGUAGGAUAUGAUGGUUUGAUACCAUCAGAAGGAUGAUGGUACC
[1]
  apparent Kd: 5.4 nM
[2]
  apparent Kd: 5.21 nM

## UUGCCUGCGUGUCGCCGGUUUGGACAGGAUAUCCACAUGAGGAUCACCCAUGUCUAACAAAAUACGGAGAAGGGUCCUAGCGGU
[1]
  apparent Kd: 39 nM
[2]
  apparent Kd: 6.55 nM

## UUGCUCAAAUGGGCAGGGACCUCACAUGAGGAUCACCCAUGUCAGGAUAUCCUAGUUUGGACGUAGGAGAAGGGACAGAGUAUC
[3]
  apparent Kd: 227 nM
[4]
  apparent Kd: 171 nM

## UUGGACGUCGUAGGAUAUGUAGGAAAUUCCUACAUGAGGAUCACCCAUGUUGACAUGGAAGAAGGACAGAAGGACGAUGUCCAU
[1]
  apparent Kd: 262 nM
[2]
  apparent Kd: 12.4 nM

## UUGGACGUCGUAGGAUAUGUAGGACAUUCCUACAUGAGGAUCACCCAUGUUGACAUGGAAGAAGGACAGAAGGACGAUGUCCAU
[1]
  apparent Kd: 152 nM
[2]
  apparent Kd: 10.6 nM

## UUGGACGUCGUAGGAUAUGUAGGAUAUCCCUACAUGAGGAUCACCCAUGUUGACAUGGAAGAAGGACAGAAGGACGAUGUCCAU
[1]
  apparent Kd: 105 nM
[2]
  apparent Kd: 11.8 nM

## UUGGACGUCGUAGGAUAUGUAGGAUAUGCCUACAUGAGGAUCACCCAUGUUGACAUGGAAGAAGGACAGAAGGACGAUGUCCAU
[1]
  apparent Kd: 108 nM
[2]
  apparent Kd: 6.64 nM

## UUGGACGUCGUAGGAUAUGUAGGAUAUUCCUACAUGAGGAUCACCCAUGUUGACAUGGAAGAAUGACAGAAGGACGAUGUCCAU
[1]
  apparent Kd: 712 nM
[2]
  apparent Kd: 11.8 nM

## UUGGACGUCGUAGGAUAUGUAGGGUAUUCCUACAUGAGGAUCACCCAUGUUGACAUGGAAGAAGGACAGAAGGACGAUGUCCAU
[1]
  apparent Kd: 183 nM
[2]
  apparent Kd: 4.94 nM

## UUGGAGUUCGUAGGAUAUGUAGGAUAUUCCUACAUGAGGAUCACCCAUGUUGACAUGGAGGAAGGACAGAAGGACGAGCUCCAU
[1]
  apparent Kd: 206 nM
[2]
  apparent Kd: 225 nM

## UUGGAUGUCGUAGGAUAUGUAGGAUAUUCCUACAUGAGGAUCACCCAUGUUGACAUGGAAGAAGGACAGAAGGACGAUGUCCAU
[1]
  apparent Kd: 209 nM
[2]
  apparent Kd: 5.03 nM
